Measured values reported in ChEMBL document CHEMBL2150999, “Design, synthesis and biological evaluation of benzo[e][1,2,4]triazin-7(1H)-one and [1,2,4]-triazino[5,6,1-jk]carbazol-6-one derivatives as dual inhibitors of beta-amyloid aggregation and acetyl/butyryl cholinesterase” (Eur J Med Chem, 2012).
In brackets after ≈: the same amount, converted by molar mass. Activity calls are given as the source filed them. The calls are words filed in the database; no cut-off is given here.

Experiments:
[1] = Inhibition of HFIP-induced amyloid beta (1-40) aggregation at 100 uM after 2 hrs by thioflavin T fluorescence method
Outline: (§1)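 Pre-monomerized Aβ1-40 (HFIP-dissolved, lyophilized) at 30 µM in PBS (0.01 M, NaCl 0.1 M, pH 7.4) with 2% HFIP and 10% DMSO, coincubated with compound in triplicate at 25 °C for 2 h. Sample mixed with 25 µM ThT in 0.025 M phosphate pH 6.0; excitation 440 nm, emission 485 nm. Peptide-free blanks subtracted; % inhibition versus control. Primary screen at 100 µM. IC50 from 5–7 concentrations (200–0.01 µM) tested in duplicate, three independent experiments.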

[2] = target: Acetylcholinesterase (Electrophorus electricus) (UniProt O42275); assay: Inhibition of electric eel AChE using acetylthiocholine iodide as substrate at 10 uM after 20 mins by Ellman's method
Acetylcholinesterase (Electrophorus electricus), sequence (O42275 24-633 limits assumed): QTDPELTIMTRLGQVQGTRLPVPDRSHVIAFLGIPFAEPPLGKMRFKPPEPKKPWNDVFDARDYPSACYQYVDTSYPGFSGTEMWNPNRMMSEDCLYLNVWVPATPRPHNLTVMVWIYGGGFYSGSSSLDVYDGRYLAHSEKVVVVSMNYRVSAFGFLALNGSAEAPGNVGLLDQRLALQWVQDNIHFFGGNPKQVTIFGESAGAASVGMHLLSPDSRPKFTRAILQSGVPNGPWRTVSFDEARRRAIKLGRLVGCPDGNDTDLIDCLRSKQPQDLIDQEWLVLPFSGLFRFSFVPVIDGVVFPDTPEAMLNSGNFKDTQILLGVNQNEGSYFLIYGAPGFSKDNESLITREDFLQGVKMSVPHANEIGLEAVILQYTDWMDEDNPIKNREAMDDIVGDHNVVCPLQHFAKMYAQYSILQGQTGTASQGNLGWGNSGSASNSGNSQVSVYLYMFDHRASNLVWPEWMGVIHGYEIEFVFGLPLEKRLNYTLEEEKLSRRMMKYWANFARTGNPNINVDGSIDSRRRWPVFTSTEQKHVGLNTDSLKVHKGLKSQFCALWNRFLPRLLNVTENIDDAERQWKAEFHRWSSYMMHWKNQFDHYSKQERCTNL

[3] = target: Cholinesterase (Equus caballus) (UniProt P81908); assay: Inhibition of equine serum BChE using butyrylthiocholine iodide as substrate at 10 uM after 20 mins by Ellman's method
Cholinesterase (Equus caballus), sequence (P81908 whole entry): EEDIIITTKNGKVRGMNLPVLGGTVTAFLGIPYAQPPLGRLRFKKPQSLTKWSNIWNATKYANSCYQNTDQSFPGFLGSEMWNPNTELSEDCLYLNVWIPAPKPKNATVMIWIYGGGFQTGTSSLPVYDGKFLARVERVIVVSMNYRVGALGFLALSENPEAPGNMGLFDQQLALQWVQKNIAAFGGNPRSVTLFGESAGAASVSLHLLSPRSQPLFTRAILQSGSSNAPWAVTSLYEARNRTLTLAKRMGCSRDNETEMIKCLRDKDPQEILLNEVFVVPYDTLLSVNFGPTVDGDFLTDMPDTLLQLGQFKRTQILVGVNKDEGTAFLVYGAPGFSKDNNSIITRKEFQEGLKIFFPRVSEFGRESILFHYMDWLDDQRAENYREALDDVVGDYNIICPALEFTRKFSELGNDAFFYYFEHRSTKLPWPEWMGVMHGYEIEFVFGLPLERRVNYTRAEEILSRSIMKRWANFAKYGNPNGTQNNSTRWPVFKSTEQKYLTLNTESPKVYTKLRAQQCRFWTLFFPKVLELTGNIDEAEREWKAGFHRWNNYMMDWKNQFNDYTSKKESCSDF

[4] = Inhibition of HFIP-induced amyloid beta (1-40) aggregation after 2 hrs by thioflavin T fluorescence method; outline: as §1
[5] = target: Cholinesterase (Equus caballus, UniProt P81908); assay: Inhibition of equine serum BChE using butyrylthiocholine iodide as substrate after 20 mins by Ellman's method
Cholinesterase, sequence (P81908 whole entry): as above
Outline: (§2)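 Enzyme (eel AChE 463 U/mg or equine serum BChE 13 U/mg) in 0.1 M phosphate buffer pH 8.0 with DTNB, preincubated with inhibitor 20 min at 25 °C. Then acetylthiocholine or butyrylthiocholine iodide added; absorbance rise at 412 nm read 5.0 min at 25 °C. DMSO below 1%. IC50 from nonlinear regression of response/log(concentration), six to seven concentrations, 1×10^-8 to 1×10^-4 M. Means of three independent experiments.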

[6] = target: Acetylcholinesterase (Electrophorus electricus, UniProt O42275); assay: Inhibition of electric eel AChE using acetylthiocholine iodide as substrate after 20 mins by Ellman's method; outline: as §2
Acetylcholinesterase, sequence (O42275 whole entry): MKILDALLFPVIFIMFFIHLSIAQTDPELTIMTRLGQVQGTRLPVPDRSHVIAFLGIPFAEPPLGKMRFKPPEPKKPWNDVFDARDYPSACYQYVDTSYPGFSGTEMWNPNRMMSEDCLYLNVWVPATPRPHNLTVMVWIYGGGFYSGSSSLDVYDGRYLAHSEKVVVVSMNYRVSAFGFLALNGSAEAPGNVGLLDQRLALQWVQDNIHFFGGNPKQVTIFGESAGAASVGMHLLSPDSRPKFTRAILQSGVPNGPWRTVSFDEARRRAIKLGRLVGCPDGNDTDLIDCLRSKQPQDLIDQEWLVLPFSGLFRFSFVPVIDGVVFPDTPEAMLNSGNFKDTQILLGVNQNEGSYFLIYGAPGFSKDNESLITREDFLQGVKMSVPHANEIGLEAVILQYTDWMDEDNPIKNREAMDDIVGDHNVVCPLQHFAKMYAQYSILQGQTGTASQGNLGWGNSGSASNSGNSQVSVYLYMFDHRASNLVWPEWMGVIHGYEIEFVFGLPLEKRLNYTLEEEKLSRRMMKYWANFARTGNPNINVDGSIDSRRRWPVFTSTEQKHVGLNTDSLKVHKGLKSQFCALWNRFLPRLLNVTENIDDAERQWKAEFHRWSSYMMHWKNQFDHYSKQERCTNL

[7] = Inhibition of amyloid beta (1-42) aggregation at 100 uM measured at 8 hrs and 24 hrs by thioflavin T fluorescence method
Outline: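 Aβ1-42 (30 µM) in PBS/10% DMSO at 37 °C, alone or with compound at 100 µM. ThT fluorescence (ex 440, em 485 nm) read at 8 h and 24 h, reported in arbitrary units; mean ± SEM of three independent experiments.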

[8] = Inhibition of amyloid beta (1-40) beta-sheet transition assessed as decrease in beta-sheet level after 7 days by CD spectroscopic analysis relative to control
Outline: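 Aβ1-40 (50 µM) in PBS with 10% ethanol, alone or with compound (10 or 50 µM), incubated at 37 °C without agitation. CD spectra 195–250 nm were recorded at room temperature in a 0.1 cm cell, with buffer/ethanol or inhibitor blank baseline subtracted. Absolute ellipticity at 215 nm was followed over time and expressed relative to the control plateau.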

[9] = Aqueous solubility of the compound in PBS buffer; assay type: physicochemical
Outline: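 Preliminary solubility in the incubation medium (PBS with up to 10% ethanol cosolvent) measured by UV spectroscopy; used to set the maximum soluble test concentration.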

[10] = Inhibition of amyloid beta (1-40) fibrillation assessed as isolated fibrillar aggregates formation at 10 uM after 7 days by TEM analysis
Outline: (§3)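 Aβ1-40 (50 µM) in PBS/10% ethanol, with compound at 10 or 50 µM, incubated at 37 °C for up to 10 days. Aliquots taken at 7 days were applied to carbon-coated grids and negatively stained with 2% w/v uranyl acetate. Imaged by TEM at 60 kV and 39 000-fold magnification, compared with self-aggregating control.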

[11] = Inhibition of amyloid beta (1-40) fibrillation assessed as extended fibrillar weft formation at 50 uM after 7 days by TEM analysis; outline: as §3

| Compound | inhibition [1] [%] | inhibition [2] [%] | inhibition [3] [%] | IC50 [4] [µM] | further results |
| --- | --- | --- | --- | --- | --- |
| O=c1cc2n(-c3ccccc3)nc(-c3ccccc3)nc-2cc1Nc1ccccc1 | 13 | 57 | 9 | – | – |
| CC1CCCN(c2cc3nc(-c4ccccc4)nn4c5ccccc5c(c2=O)c34)C1 (stereo not given) | – | 27 | 53 | 5.5 | – |
| CN(C)CCCN(C)c1cc2nc(-c3ccccc3)nn3c4ccccc4c(c1=O)c23 | – | 49 | – | 7.6 | IC50 [5]: 4 µM |
| CC1CCCN(c2cc3nc(-c4ccccc4)nn(-c4ccccc4)c-3cc2=O)C1 (stereo not given) | – | 55 | 25 | 0.73 | – |
| CCN(Cc1ccccc1)c1cc2nc(-c3ccccc3)nn(-c3ccccc3)c-2cc1=O | – | 53 | 13 | 2.1 | – |
| CN(Cc1ccccc1)c1cc2nc(-c3ccccc3)nn3c4ccccc4c(c1=O)c23 | – | 53 | 26 | 4.1 | – |
| COc1cc2nc(-c3ccccc3)nn(-c3ccccc3)c-2cc1=O | 60 | 47 | 15 | – | – |
| O=c1cc2n(-c3ccccc3)nc(-c3ccccc3)nc-2cc1N1CCCC1 | 68 | 54 | 15 | – | – |
| O=c1cc2n(-c3ccccc3)nc(-c3ccccc3)nc-2cc1N1CCN(c2ccccc2)CC1 | 53 | – | 15 | – | IC50 [6]: 2.2 µM |
| CC1CCCCN1c1cc2nc(-c3ccccc3)nn(-c3ccccc3)c-2cc1=O (stereo not given) | – | 0 | 22 | 0.37 | inhibition [7]: Active |
| CN(Cc1ccccc1)c1cc2nc(-c3ccccc3)nn(-c3ccccc3)c-2cc1=O | – | 56 | 22 | 1 | – |
| O=c1cc2n(-c3ccccc3)nc(-c3ccccc3)nc-2cc1Sc1ccccc1 | 42 | 49 | 6 | – | – |
| CN(c1ccccc1)c1cc2nc(-c3ccccc3)nn(-c3ccccc3)c-2cc1=O | 51 | 57 | 11 | – | – |
| O=c1cc2n(-c3ccccc3)nc(-c3ccccc3)nc-2cc1N1CCCCCC1 | – | 46 | 47 | 2.8 | – |
| CC1CC(C)CN(c2cc3nc(-c4ccccc4)nn(-c4ccccc4)c-3cc2=O)C1 (stereo not given) | – | 46 | 18 | 1.2 | – |
| O=c1c(O)c(-c2ccc(O)c(O)c2)oc2cc(O)cc(O)c12 | – | – | – | – | inhibition [7]: Active |
| CN(CCCCCCCCN(C)c1cc2nc(-c3ccccc3)nn(-c3ccccc3)c-2cc1=O)Cc1ccccc1 | – | 50 | – | 65 | IC50 [5]: 0.31 µM |
| CN(CCCCCCCCNc1cc2nc(-c3ccccc3)nn(-c3ccccc3)c-2cc1=O)Cc1ccccc1 | – | 45 | 28 | 21 | – |
| CN(CCCCCCCCNc1cc2nc(-c3ccccc3)nn3c4ccccc4c(c1=O)c23)Cc1ccccc1 | 60 | 46 | 25 | – | – |
| O=c1cc2n(-c3ccccc3)nc(-c3ccccc3)nc-2cc1N1CCSCC1 | 62 | 42 | 0 | – | – |

| Compound | inhibition [1] [%] | inhibition [2] [%] | inhibition [3] [%] | IC50 [4] [µM] | further results |
| --- | --- | --- | --- | --- | --- |
| O=c1c(N2CCCC2)cc2nc(-c3ccccc3)nn3c4ccccc4c1c23 | – | 44 | 52 | 2 | – |
| CN(CCCCCN(C)c1cc2nc(-c3ccccc3)nn(-c3ccccc3)c-2cc1=O)Cc1ccccc1 | – | – | – | 1.4 | inhibition ([8]; concentration not given here): 40%; IC50 [6]: 1.5 µM; IC50 [5]: 1.9 µM; solubility [9]: 10 µM (≈ 5.18 µg/mL); inhibition [10]: Active; inhibition [7]: Active |
| O=c1cc2n(-c3ccccc3)nc(-c3ccccc3)nc-2cc1N1CCN(Cc2ccccc2)CC1 | 61 | 56 | 18 | – | – |
| O=c1ccc2nc(-c3ccccc3)nn3c4ccccc4c1c23 | – | 46 | 59 | 6.1 | inhibition [8]: inactive; solubility [9]: 50 µM (≈ 14.9 µg/mL); inhibition [11]: Active; inhibition [7]: Active |
| O=c1cc2n(-c3ccccc3)nc(-c3ccccc3)nc-2cc1N1CCCCC1 | – | 39 | 7 | 7.1 | – |
| CN1CCN(c2cc3nc(-c4ccccc4)nn(-c4ccccc4)c-3cc2=O)CC1 | 55 | 55 | 12 | – | – |
| CC1CCN(c2cc3nc(-c4ccccc4)nn(-c4ccccc4)c-3cc2=O)CC1 | 68 | 48 | 11 | – | – |
| CN(C)CCCN(C)c1cc2nc(-c3ccccc3)nn(-c3ccccc3)c-2cc1=O | 45 | 46 | 18 | – | – |
| O=c1cc2n(-c3ccccc3)nc(-c3ccccc3)nc-2cc1N1CCC(c2ccccc2)CC1 | – | 35 | 10 | 1.5 | – |
| COc1cc2nc(-c3ccccc3)nn3c4ccccc4c(c1=O)c23 | 33 | 52 | 11 | – | – |
| O=c1ccc2nc(-c3ccccc3)nn(-c3ccccc3)c-2c1 | 39 | 47 | 27 | – | – |
| O=c1c(N2CCC(c3ccccc3)CC2)cc2nc(-c3ccccc3)nn3c4ccccc4c1c23 | – | 48 | 11 | 3.9 | – |
| O=c1cc2n(-c3ccccc3)nc(-c3ccccc3)nc-2cc1N1CCOCC1 | 48 | 42 | 0 | – | – |
| CN(CCCCCCCCN(C)c1cc2nc(-c3ccccc3)nn3c4ccccc4c(c1=O)c23)Cc1ccccc1 | – | 55 | – | 1.4 | IC50 [5]: 0.025 µM; inhibition [7]: Active |
| CN(c1cc2nc(-c3ccccc3)nn(-c3ccccc3)c-2cc1=O)C1CCCCC1 | – | 55 | 37 | 4 | – |
| CCN(CC)c1cc2nc(-c3ccccc3)nn3c4ccccc4c(c1=O)c23 | – | 46 | 54 | 1.4 | – |
| O=c1cc2n(-c3ccccc3)nc(-c3ccccc3)nc-2cc1N1CCCc2ccccc21 | – | 41 | 10 | 6.7 | – |
| O=c1cc2n(-c3ccccc3)nc(-c3ccccc3)nc-2cc1N1CCc2ccccc2C1 | 68 | 47 | 14 | – | – |
| CCN(CC)c1cc2nc(-c3ccccc3)nn(-c3ccccc3)c-2cc1=O | – | 55 | 19 | 17 | – |
